{"source": "ChEMBL document CHEMBL4477202", "about": "“Synthesis and evaluation of duocarmycin SA analogs incorporating the methyl 1,2,8,8a-tetrahydrocyclopropa[c]imidazolo[4,5-e]indol-4-one-6-carboxylate (CImI) alkylation subunit” (Bioorg Med Chem, 2016)", "key": {"Betapolyomavirus macacae [1]": {"test_system": "Betapolyomavirus macacae", "test": "Induction of alkylation at Simian virus 40 150-bp DNA w794 at 10^-5 to 10^-7/M after 24 hrs by PAGE and autoradiography method", "outline": "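w794 DNA incubated with agent at 23 °C for 24 h. Unbound agent was removed by EtOH precipitation, then the DNA was heated at 100 °C for 30 min to cleave strands at alkylated sites. Fragments were resolved by 8% denaturing PAGE against Sanger G, C, A and T sequencing lanes and untreated control DNA, and detected by autoradiography.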"}, "[2]": {"test": "Solvolysis reactivity of the compound in phosphate buffer at pH 7 upto 187 hrs by UV spectrophotometry"}, "[3]": {"test": "Solvolysis reactivity of the compound in phosphate buffer assessed as half life at pH 3 upto 187 hrs by UV spectrophotometry", "outline": "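UV spectra taken hourly for the first 8 h, then every 12 h, over 0–187 h until absorbance stopped changing. Rate constant and t1/2 derived from initial (A_i) and final (A_f) absorbance.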"}, "[4]": {"test": "Solvolysis reactivity of the compound in presence of Cu(acac)2 at 23 degC in MeoH solution by UV spectrophotometry"}, "[5]": {"test": "Solvolysis reactivity of the compound in presence of Ni(acac)2 at 23 degC in MeoH solution by UV spectrophotometry"}, "[6]": {"test": "Solvolysis reactivity of the compound in presence of Zn(acac)2 at 23 degC in MeoH solution by UV spectrophotometry"}, "[7]": {"test": "Solvolysis reactivity of the compound in presence of Pb(acac)2 at 23 degC in MeoH solution by UV spectrophotometry"}, "[8]": {"test": "Solvolysis reactivity of the compound in presence of Cd(acac)2 at 23 degC in MeoH solution by UV spectrophotometry"}, "Betapolyomavirus macacae [9]": {"test_system": "Betapolyomavirus macacae", "test": "Induction of alkylation at Simian virus 40 150-bp DNA w794 after 24 hrs by PAGE and autoradiography method", "outline": "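Labelled w794 DNA incubated with agent at 23 °C for 24 h. Unbound agent removed by EtOH precipitation, then thermolysis at 100 °C for 30 min to cleave strands at alkylation sites. Fragments resolved by 8% denaturing PAGE and read by autoradiography, alongside untreated control DNA and Sanger G, C, A, T sequencing lanes.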"}, "[10]": {"test": "Solvolysis reactivity of the compound in aqueous buffer assessed as solvolytic rate constant at pH 2 by UV spectrophotometry"}, "[11]": {"test": "Solvolysis reactivity of the compound in aqueous buffer assessed as half life at pH 2 by UV spectrophotometry"}, "L1210": {"test_system": "L1210", "test": "Cytotoxicity against mouse L1210 cells assessed as cell growth inhibition", "type": "functional, cell-based"}}, "note": "Activity calls are given as the source filed them. No cut-off for these calls is given here.", "data": [{"smiles": "COC(=O)c1nc2c3c(cc(O)c2[nH]1)N(C(=O)c1cc2cc(OC)c(OC)c(OC)c2[nH]1)C[C@H]3CCl", "values": [{"measurement": "Activity", "setting": "Betapolyomavirus macacae [1]", "result": "Active"}]}, {"smiles": "COC(=O)c1cc2c([nH]1)C(=O)C=C1N(C(=O)OC(C)(C)C)CC3CC123", "note": "(stereo unspecified)", "values": [{"measurement": "Stability", "setting": "[2]", "result": "Stable"}, {"measurement": "T1/2", "setting": "[3]", "result": 177, "unit": "h"}, {"measurement": "Stability", "setting": "[4]", "result": "Stable"}, {"measurement": "Stability", "setting": "[5]", "result": "Stable"}, {"measurement": "Stability", "setting": "[6]", "result": "Stable"}, {"measurement": "Stability", "setting": "[7]", "result": "Stable"}, {"measurement": "Stability", "setting": "[8]", "result": "Stable"}]}, {"smiles": "COC(=O)c1cc2c([nH]1)C(=O)C=C1N(C(=O)c3cc4cc(OC)c(OC)c(OC)c4[nH]3)C[C@H]3C[C@]123", "values": [{"measurement": "Activity", "setting": "Betapolyomavirus macacae [9]", "result": "Active"}]}, {"smiles": "Cc1c[nH]c2c1[C@@]13C[C@@H]1CN(C(=O)OC(C)(C)C)C3=CC2=O", "values": [{"measurement": "K", "setting": "[10]", "result": 5.26, "unit": "×10⁻⁶ /s"}, {"measurement": "T1/2", "setting": "[11]", "result": 37, "unit": "h"}]}, {"smiles": "COC(=O)c1nc2c([nH]1)C(=O)C=C1N(C(=O)OC(C)(C)C)C[C@H]3C[C@]123", "values": [{"measurement": "IC50", "setting": "L1210", "result": 70, "unit": "nM"}]}, {"smiles": "COC(=O)c1nc2c([nH]1)C(=O)C=C1N(C(=O)OC(C)(C)C)CC3CC123", "note": "(stereo unspecified)", "values": [{"measurement": "T1/2", "setting": "[3]", "result": 34.7, "unit": "h"}, {"measurement": "Stability", "setting": "[4]", "result": "Stable"}, {"measurement": "Stability", "setting": "[5]", "result": "Stable"}, {"measurement": "Stability", "setting": "[6]", "result": "Stable"}, {"measurement": "Stability", "setting": "[7]", "result": "Stable"}, {"measurement": "Stability", "setting": "[8]", "result": "Stable"}]}, {"smiles": "COC(=O)c1cc2c([nH]1)C(=O)C=C1N(C(=O)c3cc4cc(NC(=O)c5cc6ccccc6[nH]5)ccc4[nH]3)C[C@H]3C[C@]123", "values": [{"measurement": "IC50", "setting": "L1210", "result": 0.004, "unit": "nM"}]}, {"smiles": "COC(=O)c1cc2c([nH]1)C(=O)C=C1N(C(=O)c3cc4cc(NC(=O)c5cc6ccccc6[nH]5)ccc4[nH]3)C[C@@H]3C[C@@]123", "values": [{"measurement": "IC50", "setting": "L1210", "result": 0.15, "unit": "nM"}]}, {"smiles": "COC(=O)c1nc2c([nH]1)C(=O)C=C1N(C(=O)OC(C)(C)C)C[C@@H]3C[C@@]123", "values": [{"measurement": "IC50", "setting": "L1210", "result": 1100, "unit": "nM"}]}, {"smiles": "COC(=O)c1nc2c([nH]1)C(=O)C=C1N(C(=O)c3cc4cc(OC)c(OC)c(OC)c4[nH]3)C[C@@H]3C[C@@]123", "values": [{"measurement": "IC50", "setting": "L1210", "result": 2.2, "unit": "nM"}]}, {"smiles": "COC(=O)c1nc2c([nH]1)C(=O)C=C1N(C(=O)c3cc4cc(NC(=O)c5cc6ccccc6[nH]5)ccc4[nH]3)C[C@@H]3C[C@@]123", "values": [{"measurement": "IC50", "setting": "L1210", "result": 0.7, "unit": "nM"}]}, {"smiles": "COC(=O)c1nc2c([nH]1)C(=O)C=C1N(C(=O)c3cc4cc(OC)c(OC)c(OC)c4[nH]3)C[C@H]3C[C@]123", "values": [{"measurement": "IC50", "setting": "L1210", "result": 0.05, "unit": "nM"}, {"measurement": "Activity", "setting": "Betapolyomavirus macacae [9]", "result": "inactive"}]}, {"smiles": "COC(=O)c1nc2c([nH]1)C(=O)C=C1N(C(=O)c3cc4cc(NC(=O)c5cc6ccccc6[nH]5)ccc4[nH]3)C[C@H]3C[C@]123", "values": [{"measurement": "IC50", "setting": "L1210", "result": 0.04, "unit": "nM"}]}]}
